The source made the active and inactive calls. The rule behind the calls is not given here.
Legend:
[1] = Toxicity in axolotl embryo at 10 uM after 7 days by tail regeneration assay; details: ambystoma mexicanum, 168 h, time 7 day
In short: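 Stage 42 axolotl embryos were hatched manually, anesthetized with benzocaine and given 2 mm tail amputations. They were reared at 18–19 °C in artificial pond water with compound (10 μM; one compound at 1.0 μM) in 0.1% final DMSO. Regeneration was imaged at 0 and 7 days postamputation. DMSO was the negative control and geldanamycin the positive control.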

Micrococcus luteus = assay: Antibacterial activity against Micrococcus luteus NRRL B-287 at <= 133 uM incubated for 16 hrs; format: functional, organism-based; details: dose microM <=133, time 16.0 hrs
In short: (§1)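 Microbial strains from ATCC or NRRL, tested in triplicate with a top concentration of 133 μM. Positive controls were kanamycin and ampicillin (S. aureus, M. luteus, S. enterica, E. coli) and amphotericin B (S. cerevisiae).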

Mycolicibacterium aurum = assay: Antibacterial activity against Mycobacterium aurum ATCC 23366 at <= 133 uM incubated for 16 hrs; format: functional, organism-based; details: dose microM <=133, time 16.0 hrs; in short: as §1
A549 [2] = assay: Cytotoxicity against human A549 cells assessed as reduction in cell viability at 80 uM after 72 hrs by resazurin dye based fluorescence analysis; format: functional
In short: (§2)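 A549 (non-small-cell lung) and PC3 (prostate) human cancer cells from ATCC. Viability was read after 72 h, in triplicate. Runs were either a single 80 μM concentration or a dose-response. Actinomycin D served as the positive control.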

Saccharomyces cerevisiae = assay: Antifungal activity against Saccharomyces cerevisiae ATCC 204508 at <= 133 uM after 16 hrs; format: functional, organism-based; details: dose microM <=133, time 16.0 hrs; in short: as §1
PC-3 [3] = assay: Cytotoxicity against human PC3 cells assessed as reduction in cell viability at 80 uM after 72 hrs by resazurin dye based fluorescence analysis; format: functional; in short: as §2
Escherichia coli = assay: Antibacterial activity against Escherichia coli NRRL B-3708 at <= 133 uM incubated for 16 hrs; format: functional, organism-based; details: dose microM <=133, time 16.0 hrs; in short: as §1
Staphylococcus aureus = assay: Antibacterial activity against Staphylococcus aureus ATCC 6538 at <= 133 uM incubated for 16 hrs; format: functional, organism-based; details: dose microM <=133, time 16.0 hrs; in short: as §1
Salmonella enterica = assay: Antibacterial activity against Salmonella enterica ATCC 10708 at <= 133 uM incubated for 16 hrs; format: functional, organism-based; details: dose microM <=133, time 16.0 hrs; in short: as §1
Bacillus spizizenii = assay: Antibacterial activity against Bacillus subtilis ATCC 6633 at <= 133 uM incubated for 16 hrs; format: functional, organism-based; details: dose microM <=133, time 16.0 hrs; in short: as §1
PC-3 [4] = assay: Cytotoxicity against human PC3 cells assessed as reduction in cell viability after 72 hrs by resazurin dye based fluorescence analysis; format: functional; details: PC-3, 72 h; in short: as §2
[5] = biological target: Eukaryotic translation initiation factor 4E-binding protein 1 (Homo sapiens) (UniProt Q13541); assay: Inhibition of 4E-BP1 phosphorylation in human HCT116 cells at 2 uM after 6 hrs by Western blot analysis; format: cell-based; details: HCT-116
In short: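 HCT116 cells were treated 6 h with 2 μM compound or with DMSO as negative control. Lysate was run on SDS-PAGE, blotted to PVDF and probed for phospho-4E-BP1 (Thr37/46, Ser65, Thr70), with chemiluminescent detection.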

A549 [6] = assay: Cytotoxicity against human A549 cells assessed as reduction in cell viability after 72 hrs by resazurin dye based fluorescence analysis; format: functional; details: A549, 72 h; in short: as §2
[7] = Toxicity in axolotl embryo at 1 uM after 7 days by tail regeneration assay; details: ambystoma mexicanum, 168 h, time 7 day
In short: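 Stage 42 embryos manually hatched, anaesthetised with benzocaine, given 2 mm tail amputations, then reared with or without test agent in artificial pond water at 18–19 °C for 7 days postamputation. Imaged at 0 and 7 DPA. Agents dissolved in DMSO, 0.1% final DMSO. Vehicle served as negative control, geldanamycin as positive control.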

Chain of Eukaryotic translation initiation factor 4E-binding protein 1 (Homo sapiens) (Q13541 whole entry): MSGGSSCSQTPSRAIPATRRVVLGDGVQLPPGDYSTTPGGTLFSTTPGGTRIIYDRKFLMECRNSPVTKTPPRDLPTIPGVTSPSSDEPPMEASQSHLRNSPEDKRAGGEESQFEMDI

inhibition [5] | Structure (SMILES) | Activity [1] | Activity (Micrococcus luteus) | Activity (Mycolicibacterium aurum) | Activity (Saccharomyces cerevisiae) | Activity (Escherichia coli) | Activity (Staphylococcus aureus) | Activity (Salmonella enterica) | Activity (Bacillus spizizenii) | IC50 (PC-3 [4]) [µM] | IC50 (A549 [6]) [µM] | also measured
– | C[C@@H]1O[C@@H](O[C@H]2CC[C@H](O[C@@]3(C)CC(=O)[C@]4(O)C5=C(C=C[C@]4(O)C3)C(=O)c3c(ccc([C@H]4C[C@H]6O[C@H]7CC(=O)[C@H](C)O[C@H]7O[C@H]6[C@@H](C)O4)c3O)C5=O)O[C@H]2C)C(N)=CC1=O | Non-Toxic | – | – | – | – | – | – | – | – | – | –
– | COc1cccc2c1C(=O)c1ccc(/C=C(\C)CC(=O)O)c(O)c1C2=O | – | inactive | inactive | inactive | inactive | inactive | inactive | inactive | – | – | Activity (A549 [2]): inactive; Activity (PC-3 [3]): inactive
Active | C[C@@H]1O[C@H]2O[C@H]3[C@@H](C)O[C@@H](c4ccc5c(c4O)C(=O)C4=C(C5=O)[C@@]5(O)C(=O)C[C@](C)(O[C@H]6CC[C@H](O[C@H]7CC[C@H](O)[C@H](C)O7)[C@H](C)O6)C[C@@]5(O)C=C4)C[C@H]3O[C@H]2CC1=O | Non-Toxic | – | – | – | – | – | – | – | < 0.5 | < 0.5 | –
– | COc1cccc2c1C(=O)c1ccc(/C=C(/C)CC(=O)O)c(O)c1C2=O | – | inactive | inactive | inactive | inactive | inactive | inactive | inactive | – | – | Activity (A549 [2]): inactive; Activity (PC-3 [3]): inactive
Active | C[C@@H]1O[C@@H](O[C@H]2CC[C@H](O[C@@]3(C)CC(=O)[C@]4(O)C5=C(C=C[C@]4(O)C3)C(=O)c3c(ccc([C@H]4C[C@@H](O)[C@H](O[C@H]6CC[C@H](O)[C@H](C)O6)[C@@H](C)O4)c3O)C5=O)O[C@H]2C)C=CC1=O [SAQUAYAMYCIN K] | – | – | – | – | – | – | – | – | < 0.5 | < 0.5 | –
– | Cc1cc(O)c2c3c(ccc2c1)C(=O)c1c(O[C@H]2C[C@@H](O)[C@H](O[C@H]4C[C@@H](O)[C@H](O)[C@@H](C)O4)[C@@H](C)O2)cccc1C3=O [LANDOMYCIN O] | Toxic | – | – | – | – | – | – | – | – | – | –
– | C[C@@H]1O[C@@H](O[C@H]2CC[C@H](O[C@@]3(C)CC(=O)[C@]4(O)C5=C(C=C[C@]4(O)C3)C(=O)c3c(ccc([C@H]4C[C@@H](O)[C@H](O[C@@H]6O[C@@H](C)C(=O)C=C6N)[C@@H](C)O4)c3O)C5=O)O[C@H]2C)C=CC1=O [SAQUAYAMYCIN I] | Non-Toxic | – | – | – | – | – | – | – | – | – | –
– | C[C@@H]1O[C@@H](O[C@H]2CC[C@H](O[C@@]3(C)CC(=O)[C@]4(O)C5=C(C=C[C@]4(O)C3)C(=O)c3c(ccc([C@H]4C[C@@H](O)[C@H](O)[C@@H](C)O4)c3O)C5=O)O[C@H]2C)C=CC1=O [SAQUAYAMYCIN G] | Non-Toxic | – | – | – | – | – | – | – | – | – | –
– | COc1cccc2c1C(=O)c1cc(O)c(/C=C(/C)CC(=O)O)c(O)c1C2=O | – | inactive | inactive | inactive | inactive | inactive | inactive | inactive | – | – | Activity (A549 [2]): inactive; Activity (PC-3 [3]): inactive
Active | Cc1cc(O)c2c(c1)C[C@@H](O)C1=C2C(=O)c2cccc(O[C@H]3C[C@@H](O)[C@H](O[C@H]4C[C@@H](O[C@H]5CC[C@H](O[C@H]6CC[C@H](O[C@H]7C[C@@H](O[C@H]8CC[C@H](O)[C@H](C)O8)[C@H](O)[C@@H](C)O7)[C@@H](C)O6)[C@H](C)O5)[C@H](O)[C@@H](C)O4)[C@@H](C)O3)c2C1=O | – | – | – | – | – | – | – | – | < 0.5 | < 0.5 | –
– | COC(=O)C/C(C)=C\c1c(O)cc2c(c1O)C(=O)c1cccc(O)c1C2=O | – | inactive | inactive | inactive | inactive | inactive | inactive | inactive | – | – | Activity (A549 [2]): inactive; Activity (PC-3 [3]): inactive
– | C/C(=C/c1c(O)cc2c(c1O)C(=O)c1cccc(O)c1C2=O)CC(=O)O | – | inactive | inactive | inactive | inactive | inactive | inactive | inactive | – | – | Activity (A549 [2]): inactive; Activity (PC-3 [3]): inactive
Active | Cc1cc(O)c2c3c(ccc2c1)C(=O)c1c(O[C@H]2C[C@@H](O)[C@H](O[C@H]4C[C@@H](O[C@H]5CC[C@H](O[C@H]6CC[C@H](O[C@H]7C[C@@H](O[C@H]8CC[C@H](O)[C@H](C)O8)[C@H](O)[C@@H](C)O7)[C@@H](C)O6)[C@H](C)O5)[C@H](O)[C@@H](C)O4)[C@@H](C)O2)cccc1C3=O | – | – | – | – | – | – | – | – | < 0.5 | < 0.5 | –
– | C[C@@H]1O[C@@H](O[C@@H]2C[C@H](c3ccc4c(c3O)C(=O)C3=C(C4=O)[C@@]4(O[C@H]5CC[C@H](O)[C@H](C)O5)C(=O)C[C@](C)(O)C[C@@]4(O)C=C3)O[C@H](C)[C@H]2O)CC[C@@H]1O[C@H]1C[C@@H](O)[C@H](O)[C@@H](C)O1 | Non-Toxic | – | – | – | – | – | – | – | – | – | –
– | CC(=O)OC(=O)C(O)/C(C)=C\c1c(O)cc2c(c1O)C(=O)c1cccc(O)c1C2=O (stereo unspecified) | – | inactive | inactive | inactive | inactive | inactive | inactive | inactive | – | – | Activity (A549 [2]): inactive; Activity (PC-3 [3]): inactive
– | Cc1cc(O)c2c(c1)C[C@@H](O)C1=C2C(=O)c2cccc(O[C@H]3C[C@@H](O)[C@H](O[C@H]4C[C@@H](O[C@H]5CC[C@H](O[C@H]6C[C@@H](O)[C@H](O[C@H]7C[C@@H](O)[C@H](O)[C@@H](C)O7)[C@@H](C)O6)[C@H](C)O5)[C@H](O)[C@@H](C)O4)[C@@H](C)O3)c2C1=O [LANDOMYCIN V] | Toxic | – | – | – | – | – | – | – | – | – | –
Active | Cc1cc(O)c2c(c1)C[C@@H](O)C1=C2C(=O)c2c(O)ccc(O[C@H]3C[C@@H](O)[C@H](O[C@H]4C[C@@H](O[C@H]5CC[C@H](O[C@H]6C[C@@H](O)[C@H](O[C@H]7C[C@@H](O[C@H]8CC[C@H](O)[C@H](C)O8)[C@H](O)[C@@H](C)O7)[C@@H](C)O6)[C@H](C)O5)[C@H](O)[C@@H](C)O4)[C@@H](C)O3)c2C1=O [LANDOMYCIN A] | – | – | – | – | – | – | – | – | < 0.5 | < 0.5 | –
– | C[C@@H]1O[C@H]2O[C@H]3[C@@H](C)O[C@@H](c4ccc5c(c4O)C(=O)C4=C(C5=O)[C@@]5(O)C(=O)C[C@](C)(O)C[C@@]5(O)C=C4)C[C@H]3O[C@H]2CC1=O | Non-Toxic | – | – | – | – | – | – | – | – | – | –
– | Cc1cc(O)c2c3c(ccc2c1)C(=O)c1c(O[C@H]2C[C@@H](O)[C@H](O[C@H]4C[C@@H](O[C@H]5CC[C@H](O[C@H]6C[C@@H](O)[C@H](O[C@H]7C[C@@H](O)[C@H](O)[C@@H](C)O7)[C@@H](C)O6)[C@H](C)O5)[C@H](O)[C@@H](C)O4)[C@@H](C)O2)cccc1C3=O [LANDOMYCIN M] | Toxic | – | – | – | – | – | – | – | – | – | –

Structure (SMILES) | inhibition [5] | Activity [1] | Activity (Micrococcus luteus) | Activity (Mycolicibacterium aurum) | Activity (Saccharomyces cerevisiae) | Activity (Escherichia coli) | Activity (Staphylococcus aureus) | Activity (Salmonella enterica) | Activity (Bacillus spizizenii) | IC50 (PC-3 [4]) [µM] | IC50 (A549 [6]) [µM] | also measured
C[C@@H]1O[C@@H](O[C@H]2[C@H](O)C[C@H](c3ccc4c(c3O)C(=O)C3=C(C4=O)[C@@]4(O)C(=O)C[C@](C)(O[C@H]5CC[C@H](O[C@H]6C=CC(=O)[C@H](C)O6)[C@H](C)O5)C[C@@]4(O)C=C3)O[C@@H]2C)C=CC1=O [SAQUAYAMYCINS A] | Active | – | – | – | – | – | – | – | – | < 0.5 | < 0.5 | Activity [7]: Toxic
COc1cccc2c1C(=O)C1=C(C2=O)c2c(O)cc(C)cc2[C@@H](O)[C@H]1O | inactive | Non-Toxic | inactive | inactive | inactive | inactive | inactive | inactive | inactive | 0.32 | 1.88 | –
C[C@@H]1O[C@@H](O[C@H]2CC[C@H](O[C@@]3(C)CC(=O)[C@]4(O)C5=C(C=C[C@]4(O)C3)C(=O)c3c(ccc([C@H]4C[C@H]6O[C@H]7CC(=O)[C@H](C)O[C@H]7O[C@H]6[C@@H](C)O4)c3O)C5=O)O[C@H]2C)C=CC1=O | Active | – | – | – | – | – | – | – | – | < 0.5 | < 0.5 | –
